In publication PMC6425477 (ACS chemical biology, 2018):

Legend:
D456 GBM PDX cells [1] = assay: Cell growth; format: cell-based, human
Method in brief: (§1)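 D456 pediatric primary GBM PDX cells and normal human astrocytes were treated in the same manner with test compound (DMSO stock) at 5, 20 and 50 μM for 7 days. Growth was read by cell titer. IC50 came from non-linear regression. D456 and NHA were compared by one-way ANOVA with Dunnett's multiple comparisons.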

D456 GBM PDX cells [2] = assay: Glucose uptake; format: cell-based, human
Method in brief: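 D456 GBM PDX cells were given test compound over a range of concentrations. Glucose uptake was read by 2-NBDG, per the manufacturer's protocol. IC50 for glucose uptake came from a curve-fit model.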

[3] = tested on: GBM PDX cell lines, D456, GBM157, and 1016; assay: 2-NBDG glucose uptake in three GBM PDX cell lines; format: cell-based, human; details: 50 μM; all cells tested (D456, GBM157, 1016)
Method in brief: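 2-NBDG uptake in D456, GBM157 and 1016 GBM PDX cells, run per the manufacturer's protocol. Test compound (DMSO stock) at 50 μM. Data averaged from 2 experiments with n=3 per group. Compared by one-way ANOVA with Tukey's multiple comparisons.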

GBM PDX cells = assay: Extracellular flux analysis glycolytic stress test; format: cell-based, human; details: 50 μM; for increase in ECAR following the addition of oligomycin: 4 hours
Method in brief: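 Glycolysis stress test on a Seahorse XF96 flux analyzer in GBM PDX cells. Cells were glucose-starved with test compound at 50 μM for 4 h, then given glucose, oligomycin and 2-DG in turn. Glycolysis = ECAR after glucose minus basal. Capacity and reserve are derived from ECAR before and after 2-DG and oligomycin. Two experiments, n=6; mean ± sem; Student's t-test versus control.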

D456 GBM PDX cells [4] = assay: 2-deoxyglucose; format: cell-based, human
[5] = tested on: normal human astrocytes (NHAs); assay: Cell growth / toxicity in normal human astrocytes; format: cell-based; details: for growth inhibition of GBM PDX cells compared to NHAs: D456 GBM PDX vs NHAs, 5, 20, 50 μM, 7 days
Method in brief: as §1

GLUT1 = details: pharmacological inhibition of GLUT1; cited from earlier work
[6] = dose-response, Supporting Information Figure 3c

| Structure (SMILES) | GBM PDX cell growth (in words) (D456 GBM PDX cells [1]; GBM PDX cells, line not given, Supplementary Figure 5b) | inhibition of glucose uptake (in words) (D456 GBM PDX cells [2]; D456 GBM PDX cells, Supporting Information Figures 4 and 5) | inhibition of glucose uptake (2-NBDG) [3] | inhibition of D456 GBM PDX cell growth (in words) (D456 GBM PDX cells [1]; 5 μM) | glycolytic capacity (ECAR before 2-DG minus ECAR after 2-DG) (GBM PDX cells) | glycolytic reserve capacity (ECAR after Oligo minus ECAR before Oligo) (GBM PDX cells) | increase in ECAR following the addition of oligomycin (GBM PDX cells) | ECAR ascribed to glycolysis after injection of glucose (GBM PDX cells; 4 hours glucose starvation before glucose) | decrease in glucose uptake (2-DG) (D456 GBM PDX cells [4]) | glucose uptake compared to control (2-DG) (D456 GBM PDX cells [4]) | toxicity to NHAs [5] | growth inhibition of GBM PDX cells compared to NHAs [5] | plateau of glucose uptake inhibition (D456 GBM PDX cells [2]; [6]) | threshold concentration at which glucose uptake inhibition plateaus (D456 GBM PDX cells [2]; [6]) | IC50 (D456 GBM PDX cells [1]; read-out: IC50 for growth inhibition, D456 GBM PDX cells, 7 days) | IC50 (D456 GBM PDX cells [2]; read-out: IC50 for glucose uptake, Supporting Information Figure 3c) | tumor formation capabilities of TICs (GLUT1) |
| --- | --- | --- | --- | --- | --- | --- | --- | --- | --- | --- | --- | --- | --- | --- | --- | --- | --- |
| O=c1c(-c2ccc(O)cc2)coc2cc(O)cc(O)c12 [genistein, reference compound] | did reduce GBM PDX cell growth | inhibited glucose uptake |  |  |  |  |  |  |  |  |  |  |  |  |  |  |  |
| O=C1CC(c2ccc(-c3ccn[nH]3)s2)c2cc(N3CCNC3=O)ccc2N1 (stereo not shown) [SRI-37683] |  |  | 40–50% | almost completely inhibited | decrease | decrease | inhibited an increase in ECAR | significantly inhibited | approximately 40% | 60% | minimal toxicity | significantly stronger growth inhibition | ~50% | approximately 3 μM |  |  |  |
| O=C1CC(c2cccc3[nH]ccc23)c2ccc(NC(=O)c3cccnc3)cc2N1 (stereo not shown) [SRI-37684] |  |  | 40–50% |  | decrease | decrease | inhibited an increase in ECAR |  | ~50% | 50% | minimal toxicity | significantly stronger growth inhibition |  |  | 8.6 µM | 33 µM |  |
| O=C(Oc1cccc(F)c1OC(=O)c1cccc(O)c1)c1cccc(O)c1 [WZB117, 2-Fluoro-6-(m-hydroxybenzoyloxy) Phenyl m-Hydroxybenzoate] |  |  |  |  |  |  |  |  |  |  |  |  |  |  |  |  | decrease the tumor formation capabilities of TICs |
